# Measurements reported in ChEMBL document CHEMBL4706726, “Glucosamine and Its Analogues as Modulators of Amyloid-β Toxicity” (ACS Med Chem Lett, 2021).
# Calls of active or inactive are those of the source. The calls are words filed in the database; no cut-off is given here.
# Experiments:
# [1] = target: Amyloid-beta precursor protein (Homo sapiens) (UniProt P05067); experiment: Modulation of human amyloid beta (1 to 42) supramolecular assembly assessed as elongation of amyloid beta42 fibrils at <50 mM measured for 10 days by ThT dye based fluorescence spectrophotometry; settings: filed as modulator, dose mM <50, time 10.0 day
# Chain of Amyloid-beta precursor protein (Homo sapiens) (P05067 whole entry): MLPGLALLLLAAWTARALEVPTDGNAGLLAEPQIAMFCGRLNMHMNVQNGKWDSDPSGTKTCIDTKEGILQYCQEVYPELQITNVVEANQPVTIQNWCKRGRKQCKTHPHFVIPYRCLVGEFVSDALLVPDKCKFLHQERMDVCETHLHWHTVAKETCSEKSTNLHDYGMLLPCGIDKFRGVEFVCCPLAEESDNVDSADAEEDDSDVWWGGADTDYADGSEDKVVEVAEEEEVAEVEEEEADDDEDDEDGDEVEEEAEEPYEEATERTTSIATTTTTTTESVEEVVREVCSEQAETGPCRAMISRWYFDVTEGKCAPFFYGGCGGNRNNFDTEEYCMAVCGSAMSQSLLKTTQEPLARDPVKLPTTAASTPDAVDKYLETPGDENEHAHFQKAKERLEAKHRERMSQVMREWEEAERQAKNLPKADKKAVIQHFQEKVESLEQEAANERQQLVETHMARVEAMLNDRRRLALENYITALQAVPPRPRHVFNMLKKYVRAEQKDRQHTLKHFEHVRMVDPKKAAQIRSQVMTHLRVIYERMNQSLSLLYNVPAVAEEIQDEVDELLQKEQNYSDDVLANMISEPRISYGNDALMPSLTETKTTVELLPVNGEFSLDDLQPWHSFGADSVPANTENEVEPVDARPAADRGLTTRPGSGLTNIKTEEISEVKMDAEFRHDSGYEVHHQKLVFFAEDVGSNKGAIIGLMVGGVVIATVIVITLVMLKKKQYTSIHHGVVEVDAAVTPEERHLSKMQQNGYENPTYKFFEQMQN
# Method in brief: (§1)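 Aβ42 aggregation kinetics followed for 10 days by thioflavin-T fluorescence, which reports parallel β-sheets. Each monosaccharide tested at several concentrations from 250 μM up to 50 mM.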
# [2] = target: Amyloid-beta precursor protein (Homo sapiens) (UniProt P05067); experiment: Modulation of human amyloid beta (1 to 42) supramolecular assembly assessed as elongation of amyloidbeta42 fibrils at 50 mM measured for 10 days by ThT dye based fluorescence spectrophotometry; settings: time 10.0 day; method in brief: as §1
# [3] = target: Amyloid-beta precursor protein (Homo sapiens) (UniProt P05067); experiment: Modulation of human amyloid beta (1 to 42) supramolecular organization assessed as reduction in antiparallel beta-sheets characteristic of cytotoxic Abeta42 aggregates at 1 mM measured for 5 days by CD spectrometry; settings: filed as modulator, time 5.0 day
# Method in brief: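 Aβ42 secondary structure followed by circular dichroism over 1 and 5 days, with 1 mM of each monosaccharide present. Loss of antiparallel β-sheet was scored against 25 μM Aβ42 control. Error bars SD.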
# [4] = system: SH-SY5Y; experiment: Cytotoxicity against human SH-SY5Y cells assessed as reduction in cell viability at 1 mM measured after 1 day by alamar blue assay; type: cell-based; settings: 24 h, 1000 µM
# Method in brief: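 SH-SY5Y neuroblastoma cells exposed to each monosaccharide (1 mM) under cell culture conditions without Aβ42. Viability screened for cytotoxicity.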
# [5] = system: SH-SY5Y; experiment: Neuroprotective activity against Abeta-42-induced cytotoxicity in human SH-SY5Y cells assessed as increase in cell viability at 1 mM measured upto 5 days by alamar blue assay; type: functional, cell-based; settings: time day <=5
# Method in brief: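 SH-SY5Y cells incubated with Aβ42 plus each monosaccharide (1 mM) for 5 h, 24 h and 5 days. Cell viability measured at each time.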
# [6] = target: Amyloid-beta precursor protein (Homo sapiens) (UniProt P05067); experiment: Modulation of human amyloid beta (1 to 42) supramolecular organization at 0.4 mM by dynamic light scattering based analysis; settings: filed as modulator
# [7] = target: Amyloid-beta precursor protein (Homo sapiens) (UniProt P05067); experiment: Modulation of human amyloid beta (1 to 42) supramolecular organization assessed as prevalence of Abeta42 fibrils with parallel beta-sheets at 1 mM incubated for 5 days by ATR-FITR analysis; settings: time 5.0 day
# [8] = target: Amyloid-beta precursor protein (Homo sapiens) (UniProt P05067); experiment: Modulation of amyloid beta (1 to 42) supramolecular organization in human SH-SY5Y cells assessed as reduction in insulin resistance by measuring reduction in Abeta-42-induced IRS1 phosphorylation at Ser612 residue at 1 mM incubated for 1 hr by immunoblot analysis; type: cell-based; settings: filed as modulator
# Method in brief: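 SH-SY5Y cells cultured 1 h in medium with 10% FBS and no added insulin, with or without Aβ42 (25 μM) and each monosaccharide. IRS1 phosphorylation at S612 quantified by expression analysis. Parallel runs supplemented with 5 nM insulin.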
# [9] = target: Amyloid-beta precursor protein (Homo sapiens) (UniProt P05067); experiment: Modulation of human amyloid beta (1 to 42) supramolecular organization assessed as reduction in 6E10 epitope binding site structure at 1 mM measured for 1 to 5 days by Western blot analysis; settings: filed as modulator, time 1-5 day
# Method in brief: (§2)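 Aβ42 (25 μM) incubated with monosaccharide (1 mM) for 1 or 5 days; assemblies detected by Western blot with antibody 6E10 and quantified by relative densitometry against Aβ42 alone; error bars SD.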
# [10] = target: Amyloid-beta precursor protein (Homo sapiens) (UniProt P05067); experiment: (§3) Modulation of amyloid beta (1 to 42) supramolecular organization in human SH-SY5Y cells assessed as inhibition of Abeta42-induced disruption of cell membrane by measuring reduction in Ca2+ influx at 1 mM incubated for 24 hrs by Fluo-3AM dye based scanning confocal fluorescence microscopy relative to control; settings: filed as modulator
# Method in brief: (§4)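 SH-SY5Y cells cultured 24 h with Aβ42 (25 μM) plus each monosaccharide (1 mM). Intracellular free Ca2+ imaged by fluorescence using Fluo3-AM […] as Ca2+ probes. Controls were cells cultured without Aβ42 and monosaccharide.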
# [11] = target: Amyloid-beta precursor protein (Homo sapiens) (UniProt P05067); experiment: as §3, with “[…]” for “Fluo-3AM”; settings: filed as modulator; method in brief: as §4
# [12] = target: Amyloid-beta precursor protein (Homo sapiens) (UniProt P05067); experiment: Modulation of amyloid beta (1 to 42) supramolecular organization in human SH-SY5Y cells assessed as reduction in AChE activity at 1 mM incubated for 1 day; type: cell-based; settings: filed as modulator
# Method in brief: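 SH-SY5Y neuroblastoma cells exposed to Aβ42 with monosaccharide (1 mM); cellular AChE activity read after 1 day of incubation.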
# [13] = target: Amyloid-beta precursor protein (Homo sapiens) (UniProt P05067); experiment: Modulation of amyloid beta (1 to 42) supramolecular organization in human SH-SY5Y cells assessed as reduction in insulin resistance by measuring increase in AKT1 phosphorylation phosphorylation at Ser473 residue at 1 mM incubated for 1 hr by immunoblot analysis; type: cell-based; settings: filed as modulator
# Method in brief: (§5)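 SH-SY5Y cells in medium with 10% FBS, no added insulin, cultured 1 h with Aβ42 (25 μM) with or without monosaccharide (1 mM); protein expression read by immunoblot.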
# [14] = target: Amyloid-beta precursor protein (Homo sapiens) (UniProt P05067); experiment: Modulation of amyloid beta (1 to 42) supramolecular organization in human SH-SY5Y cells assessed as reduction in inflammation by measuring decrease in Abeta-42-induced ANXA1 expression at 1 mM incubated for 1 hr by immunoblot analysis; type: cell-based; settings: filed as modulator; method in brief: as §5
# [15] = target: Amyloid-beta precursor protein (Homo sapiens) (UniProt P05067); experiment: Modulation of amyloid beta (1 to 42) supramolecular organization in human SH-SY5Y cells assessed as reduction in insulin resistance by measuring reduction in Abeta-42-induced IRS1 phosphorylation at Ser612 residue at 1 mM incubated for 1 hr in presence of insulin by immunoblot analysis; type: cell-based; settings: filed as modulator
# Method in brief: (§6)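 SH-SY5Y cells in medium with 10% FBS plus 5 nM insulin, cultured 1 h with Aβ42 (25 μM) with or without monosaccharide (1 mM); protein expression read by immunoblot.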
# [16] = target: Amyloid-beta precursor protein (Homo sapiens) (UniProt P05067); experiment: Modulation of amyloid beta (1 to 42) supramolecular organization in human SH-SY5Y cells assessed as reduction in inflammation by measuring decrease in Abeta-42-induced ANXA1 expression at 1 mM incubated for 1 hr in presence of insulin by immunoblot analysis; type: cell-based; settings: filed as modulator; method in brief: as §6
# [17] = target: Amyloid-beta precursor protein (Homo sapiens) (UniProt P05067); experiment: Modulation of human amyloid beta (1 to 42) supramolecular organization assessed as reduction in amount of cytotoxic Abeta42 oligomers at 1 mM measured for 1 to 5 days by Western blot analysis; settings: filed as modulator, time 1-5 day; method in brief: as §2
Activity [1],Activity [2],Activity [6],Activity [7],Activity [8],Structure (SMILES),Activity [3],Activity [4],Activity [5],Activity [9],inhibition [10],inhibition [11],Activity [12],Activity [13],Activity [14],Activity [15],Activity [16],Activity [17],Activity ([7]; filed as modulator)
Active,inactive,Active,inactive,–,N[C@@H]1[C@@H](O)[C@H](O)[C@@H](CO)O[C@H]1O,Active,Non-Toxic,Active,–,–,–,–,–,–,–,–,–,–
Active,inactive,Active,inactive,Active,CC(=O)N[C@H]1C(O)O[C@H](CO)[C@@H](O)[C@@H]1O (some centres not stated),Active,Non-Toxic,Active,–,–,–,–,–,–,–,–,–,–
Active,inactive,Active,–,Active,N[C@@H]1[C@@H](O)[C@H](O)[C@@H](COP(=O)(O)O)O[C@H]1O,Active,Non-Toxic,Active,Active,Active,Active,–,Active,Active,Active,Active,–,Active

Structure (SMILES),Activity [1],Activity [2],Activity [6],Activity [7],Activity [8],Activity [3],Activity [4],Activity [5],Activity [9],inhibition [10],inhibition [11],Activity [12],Activity [13],Activity [14],Activity [15],Activity [16],Activity [17],Activity ([7]; filed as modulator)
N[C@@H]1[C@@H](O)[C@H](O)[C@@H](COS(=O)(=O)O)O[C@H]1O,Active,inactive,Active,–,Active,Active,Non-Toxic,Active,Active,41%,60%,Active,Active,Active,Active,Active,Active,Active
